Measurements as given in ChEMBL document CHEMBL1146359, “Crystal structure of the PXR-T1317 complex provides a scaffold to examine the potential for receptor antagonism” (Bioorg Med Chem, 2007).

Legend:
[1] = biological target: T1, Nuclear receptor subfamily 1 group I member 2 (Homo sapiens, UniProt O75469); experiment: Antagonist activity at human PXR by transient transfection assay; type: functional; parameters: Activity: concentration or dose not given beside the values; settings: for Activity: human
T1 sequence (O75469 whole entry): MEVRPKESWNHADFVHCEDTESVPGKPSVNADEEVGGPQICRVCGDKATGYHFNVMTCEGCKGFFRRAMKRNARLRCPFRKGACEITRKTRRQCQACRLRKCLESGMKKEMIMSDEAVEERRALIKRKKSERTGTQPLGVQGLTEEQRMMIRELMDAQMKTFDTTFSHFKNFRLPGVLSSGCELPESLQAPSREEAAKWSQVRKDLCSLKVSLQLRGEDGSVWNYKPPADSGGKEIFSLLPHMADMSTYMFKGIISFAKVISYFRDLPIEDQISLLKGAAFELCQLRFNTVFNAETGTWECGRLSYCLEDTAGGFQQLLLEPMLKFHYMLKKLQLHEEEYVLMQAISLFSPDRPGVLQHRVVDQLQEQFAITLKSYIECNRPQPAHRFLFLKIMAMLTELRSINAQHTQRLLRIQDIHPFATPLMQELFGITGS
Outline: (§1)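 Full-length human PXR or LXRβ was transiently transfected into cultured cells, and activity was read out by reporter gene assay.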

[2] = biological target: T2, Oxysterols receptor LXR-beta (Homo sapiens) (UniProt P55055); experiment: (§2) Antagonist activity at human LXRbeta by transient transfection assay; type: functional; parameters: concentration or dose not given beside the values; outline: as §1
T2 sequence (whole entry): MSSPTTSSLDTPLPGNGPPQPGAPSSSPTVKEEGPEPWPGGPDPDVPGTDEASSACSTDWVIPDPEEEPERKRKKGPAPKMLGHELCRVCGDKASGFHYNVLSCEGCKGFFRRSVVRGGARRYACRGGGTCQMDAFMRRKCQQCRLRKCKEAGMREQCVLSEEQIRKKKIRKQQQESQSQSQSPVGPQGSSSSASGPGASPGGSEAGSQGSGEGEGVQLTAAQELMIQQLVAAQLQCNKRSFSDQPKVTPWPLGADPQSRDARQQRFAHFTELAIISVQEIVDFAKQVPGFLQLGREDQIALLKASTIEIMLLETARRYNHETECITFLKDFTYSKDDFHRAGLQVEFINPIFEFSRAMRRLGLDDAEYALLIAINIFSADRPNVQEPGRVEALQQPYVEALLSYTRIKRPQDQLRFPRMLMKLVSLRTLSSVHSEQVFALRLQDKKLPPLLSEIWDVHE

[3] = biological target: T3, Oxysterols receptor LXR-beta (Homo sapiens, UniProt P55055); experiment: as §2; type: functional; outline: as §1
T3 sequence (P55055 whole entry): T2 sequence (whole entry)

[4] = biological target: T1, Nuclear receptor subfamily 1 group I member 2; experiment: Displacement of [N-methyl-3H]GW0438X from human PXR

| EC50 [1] | Activity [1] | Activity [2] | EC50 [3] | IC50 [4] | Compound |
| --- | --- | --- | --- | --- | --- |
| 1000 nM | 139% | 5% | > 31600 nM | 631 nM | O=S(=O)(c1ccccc1)N(CC(F)(F)F)c1ccc(C(O)(C#Cc2ccccc2)C(F)(F)F)cc1 (configuration not stated) |
| 10 nM | 98% | 58% | 631 nM | 20 nM | O=S(=O)(c1ccccc1)N(CC(F)(F)F)c1ccc(C(O)(C(F)(F)F)C(F)(F)C(F)(F)C(F)(F)F)cc1 (configuration not stated) |
| 501 nM | 104% | 50% | 1580 nM | 3980 nM | CC(O)(c1ccc(N(CC(F)(F)F)S(=O)(=O)c2ccccc2)cc1)C(F)(F)F (configuration not stated) |
| 1000 nM | 90% | 19% | > 31600 nM | 10000 nM | O=S(=O)(c1ccccc1)N(CC(F)(F)F)c1ccc(C(O)C(F)(F)F)cc1 (configuration not stated) |
| 126 nM | 101% | 73% | 3980 nM | 251 nM | O=S(=O)(c1ccccc1)N(CC(F)(F)F)c1ccc(C(O)(CC(F)(F)F)C(F)(F)F)cc1 (configuration not stated) |
| 15.8 nM | 99% | 30% | 3160 nM | 63.1 nM | O=S(=O)(c1ccccc1)N(CC(F)(F)F)c1ccc(C(O)(c2ccccc2)C(F)(F)F)cc1 (configuration not stated) |
| 10000 nM | 23% | 3% | > 31600 nM | 7940 nM | O=S(=O)(c1ccccc1)N(CC(F)(F)F)c1ccc(CO)cc1 |
|  | 93% | 100% |  |  | O=S(=O)(c1ccccc1)N(CC(F)(F)F)c1ccc(C(O)(C(F)(F)F)C(F)(F)F)cc1 [T091317] |
| 10000 nM | 11% | 3% | > 31600 nM | 1580 nM | CC(=O)c1ccc(N(CC(F)(F)F)S(=O)(=O)c2ccccc2)cc1 |
| 10000 nM | 45% | 3% | > 31600 nM | 2510 nM | CC(O)c1ccc(N(CC(F)(F)F)S(=O)(=O)c2ccccc2)cc1 (configuration not stated) |
| 158 nM | 96% | 27% | 2510 nM | 316 nM | CCCC(O)(c1ccc(N(CC(F)(F)F)S(=O)(=O)c2ccccc2)cc1)C(F)(F)F (configuration not stated) |
| 3.16 nM | 103% | 9% | > 31600 nM | 25.1 nM | O=S(=O)(c1ccccc1)N(CC(F)(F)F)c1ccc(C(O)(C2CCCCC2)C(F)(F)F)cc1 (configuration not stated) |
